For test [1], the system named is UACC-62. The test is described as follows: Antitumor activity against human UACC62 cells by SRB colorimetric assay. The format is functional, cell-based. The gist of the method: (§1)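 NCI sulforhodamine B colorimetric growth assay in 96-well plates. Each compound tested at four concentrations in 10-fold dilutions. Doxorubicin as positive control. IC50 taken from concentration–response curves as the concentration giving 50% reduction in cell growth versus untreated control cells.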
Background: The SRB assay estimates cell density from bound dye.

In test [2] the test system is MCF7. The test is described as follows: Antitumor activity against human MCF7 cells by SRB colorimetric assay. The format is functional, cell-based. The gist of the method: as §1
Test [3] deals with NCI-H460. The test is described as follows: Antitumor activity against human NCI-H460 cells by SRB colorimetric assay. The format is functional, cell-based. In short, it runs like this:
as §1

Test [4] concerns K562. The test can be described thus: Antitumor activity against human K562 cells by SRB colorimetric assay. The test is classed as functional, cell-based. The gist of the method: as §1
In test [5] the test system is OVCAR. The test is described as follows: Antitumor activity against human OVCAR cells by SRB colorimetric assay. The format is functional, cell-based. The gist of the method: as §1
Test [6] is described as follows: Antitumor activity against human PCO3 cells by SRB colorimetric assay. The test is classed as functional, cell-based. The gist of the method:
as §1

The subject of test [7] is HT-29. The test can be described thus: Antitumor activity against human HT-29 cells by SRB colorimetric assay. The test is classed as functional, cell-based. In short, it runs like this: as §1
Test [8] relates to 786-0. The test is described as follows: Antitumor activity against human 786-0 cells by SRB colorimetric assay. The format is functional, cell-based. In short, it runs like this: as §1
The test system of test [9] is Mus musculus. The test is described as follows: Antitumor activity against mouse Ehrlich Ascitic tumor xenografted in BALB/c mouse assessed as reduction of tumor volume in paw at 10 mg/kg, ip administered every 3 days for 15 days measured on day 9 by plethysmograph analysis. The test is classed as functional, organism-based. On the set-up: dose 10 mg/kg.

The record followed here is ChEMBL document CHEMBL1914299, “Synthesis and antitumor activity of β-carboline 3-(substituted-carbohydrazide) derivatives” (Bioorg Med Chem, 2011).

Each structure is given as a SMILES string. Calls of active or inactive are those of the source. No cut-off for these calls is given here.

Broadly, the IC50 is the concentration at which inhibition is half-maximal. Read a high IC50 as weaker potency in that assay. Turning to `O=C(N/N=C/c1ccccc1Cl)c1cc2c([nH]c3ccccc32)c(-c2ccc(O)cc2)n1`, the IC50 in test [1] amounted to 1.56 µM; in test [2], 7.01 µM; in test [3], 2.18 µM; in test [4], 1.65 µM; in [5] it was 1.83 µM; in test [6], 2.03 µM. For the same molecule, the results for the half-inhibitory concentration (IC50) in test [7] and in test [8] were 1.71 µM and 3.22 µM, respectively.
For `CC(C)=NNC(=O)c1cc2c([nH]c3ccccc32)c(-c2ccccc2Cl)n1`, the IC50 in test [1] is 19.1 µM; in [2], 26.7 µM; in test [3], greater than 100 µM; in test [4], 21.7 µM; in [5] it was 64.2 µM; in test [6] it was 25.6 µM. The IC50 was 38.9 µM in test [7] and greater than 100 µM in test [8].
As to `CC(C)=NNC(=O)c1cc2c([nH]c3ccccc32)c(-c2ccc(O)cc2)n1`, the IC50 in test [1] was 35.4 µM; in test [2], 24.3 µM; in test [3], 38.1 µM; in test [4] it was 18.1 µM; in [5] it was greater than 100 µM; in test [6] it was 19.7 µM. Further, the results for the IC50 in test [7] and in [8] were greater than 100 µM and 24.3 µM, respectively.
`O=C(N/N=C/c1ccc([N+](=O)[O-])cc1)c1cc2c([nH]c3ccccc32)c(-c2ccccc2)n1`: the IC50 in [1] stood at 4.78 µM; in test [2] it was 21.3 µM; in test [3] it was 5.16 µM; in test [4], 4.29 µM; in test [5] it was 14.4 µM; in test [6] it was 8.6 µM. For the same molecule, the values for the IC50 in test [7] and in test [8] were 15.1 µM and 29.7 µM, respectively.
With `O=C(NN=C1CCCCC1)c1cc2c([nH]c3ccccc32)c(-c2cccc([N+](=O)[O-])c2)n1`, the IC50 is greater than 100 µM in test [1]; greater than 100 µM in [2]; greater than 100 µM in [3]; 87.1 µM in test [4]; greater than 100 µM in test [5]; greater than 100 µM in [6]. The IC50 in [7] and in test [8] was greater than 100 µM in each case.
Turning to `O=C(N/N=C/c1ccc([N+](=O)[O-])cc1)c1cc2c([nH]c3ccccc32)c(-c2cccc([N+](=O)[O-])c2)n1`, the IC50 in [1] came to 3.27 µM; in test [2], 12.8 µM; in [3], 6.76 µM; in [4] it was 4.26 µM; in [5], 46.7 µM; in test [6], 24.8 µM. Besides, the IC50 in test [7] is 7.34 µM; in test [8], greater than 100 µM.
Turning to `O=C(NN=C1CCCCC1)c1cc2c([nH]c3ccccc32)c(-c2ccc([N+](=O)[O-])cc2)n1`, the IC50 is greater than 100 µM in test [1]; 25.6 µM in [2]; greater than 100 µM in test [3]; greater than 100 µM in [4]; greater than 100 µM in test [5]; greater than 100 µM in [6]. For the same molecule, the IC50 was greater than 100 µM in test [7] and 72.8 µM in [8].
As for `COc1ccc(-c2nc(C(=O)NN=C(C)C)cc3c2[nH]c2ccccc23)cc1O`, the IC50 in test [1], in test [2], in test [3], in [4], in test [5] and in [6] was greater than 100 µM each time. Further, the IC50 in test [7] was greater than 100 µM; in test [8], 70 µM.
Consider `COc1ccc(-c2nc(C(=O)NN=C3CCCCC3)cc3c2[nH]c2ccccc23)cc1`, for which the IC50 in test [1] stood at 11.7 µM; in test [2], 9.14 µM; in [3], 20.2 µM; in [4] it was 10.3 µM; in test [5] it was 12.8 µM; in [6], 10.3 µM. Moreover, the values for the IC50 in test [7] and in test [8] were 14 µM and 18.6 µM, respectively.
On to `COc1ccc(-c2nc(C(=O)N/N=C/c3ccccc3Cl)cc3c2[nH]c2ccccc23)cc1`, for which the IC50 worked out at 5.57 µM in test [1]; 10.4 µM in test [2]; 1.43 µM in test [3]; 2.52 µM in test [4]; 7.43 µM in [5]; 4.52 µM in test [6]. For the same molecule, the IC50 came to 1.26 µM in test [7] and 2.52 µM in test [8].
Regarding `O=C(N/N=C/c1ccccc1Cl)c1cc2c([nH]c3ccccc32)c(-c2ccccc2)n1`, the IC50 in test [1] came out at 2.16 µM; in test [2], 6.13 µM; in test [3] it was 4.57 µM; in [4] it was 1.45 µM; in test [5], 2.84 µM; in test [6], 2.52 µM. Also, the IC50 amounted to 1.25 µM in test [7] and 2.16 µM in test [8].
For the molecule `COc1ccc(-c2nc(C(=O)N/N=C/c3ccccc3)cc3c4ccccc4n(C)c23)cc1`, the IC50 in test [1], in test [2], in [3], in test [4], in test [5] and in [6] was greater than 100 µM in each case. For the same molecule, the IC50 in test [7] is greater than 100 µM; in test [8], 1.39 µM.
For the molecule `O=C(N/N=C/c1ccccc1Cl)c1cc2c([nH]c3ccccc32)c(-c2cccc([N+](=O)[O-])c2)n1`, the IC50 in test [1] is 35.7 µM; in test [2], 14.1 µM; in [3], 28.9 µM; in test [4], 68.1 µM; in test [5], greater than 100 µM; in test [6], 16.6 µM. Further, the IC50 in test [7] worked out at 15.3 µM; in test [8] it was 17 µM.
Consider `O=C(NN=C1CCCCC1)c1cc2c([nH]c3ccccc32)c(-c2ccccc2Cl)n1`, for which the IC50 in [1] was 21.6 µM; in [2], 6.19 µM; in test [3], 54.1 µM; in [4] it was greater than 100 µM; in test [5], 20.8 µM; in test [6], 18.3 µM. Also, the IC50 stood at 40.4 µM in test [7] and 24.5 µM in test [8].
Turning to `O=C(NN=C1CCCC1)c1cc2c([nH]c3ccccc32)c(-c2cccc([N+](=O)[O-])c2)n1`, the IC50 in test [1], in test [2], in test [3], in [4], in test [5] and in test [6] was greater than 100 µM in each case. For the same molecule, the IC50 in [7] and in test [8] was greater than 100 µM each time.
For `COc1ccc(/C=N/NC(=O)c2cc3c([nH]c4ccccc43)c(-c3ccc(OC)cc3)n2)cc1`, the IC50 in test [1] was 91.4 µM; in test [2], 71.4 µM; in test [3], 35.1 µM; in test [4] it was greater than 100 µM; in test [5], greater than 100 µM; in test [6] it was greater than 100 µM. Besides, the IC50 in test [7] and in test [8] was greater than 100 µM throughout.
In the case of `O=C(NN=C1CCCCC1)c1cc2c([nH]c3ccccc32)c(-c2ccccc2)n1`, the IC50 is 31.2 µM in test [1]; 32.5 µM in test [2]; 68.9 µM in test [3]; 55.9 µM in test [4]; 78 µM in [5]; 27.5 µM in [6]. Moreover, the IC50 in test [7] is 47.3 µM; in test [8] it was greater than 100 µM.
Consider `CN(C)c1ccc(/C=N/NC(=O)c2cc3c([nH]c4ccccc43)c(-c3ccccc3)n2)cc1`, for which the IC50 in test [1] was 87.1 µM; in [2], 75.9 µM; in test [3], greater than 100 µM; in test [4] it was greater than 100 µM; in [5], 75.9 µM; in test [6], 87.1 µM. For the same molecule, the IC50 in test [7] and in test [8] was greater than 100 µM each time.
In the case of `CC(C)=NNC(=O)c1cc2c([nH]c3ccccc32)c(-c2ccc(N(C)C)cc2)n1`, the IC50 in test [1] was determined as 10.1 µM; in test [2] it was 16.8 µM; in test [3], 25.4 µM; in test [4], 23.4 µM; in test [5], 40.5 µM; in test [6] it was 19 µM. The IC50 in test [7] worked out at 35.6 µM; in [8], 26.5 µM.
Regarding `O=c1[nH]cc(F)c(=O)[nH]1`, the outcome in test [9] was Active.
On to `COc1ccc(/C=N/NC(=O)c2cc3c([nH]c4ccccc43)c(-c3ccc([N+](=O)[O-])cc3)n2)cc1`, for which the IC50 in test [1] came to 9.69 µM; in test [2], 8.19 µM; in test [3], 4.58 µM; in test [4], 7.54 µM; in [5], 21.4 µM; in [6], 7.54 µM. Further, the IC50 in test [7] is 8.92 µM; in test [8], 14.1 µM.
As for `O=C(N/N=C/c1ccc([N+](=O)[O-])cc1)c1cc2c([nH]c3ccccc32)c(-c2ccc(O)cc2)n1`, the IC50 was 4.46 µM in [1]; 12.3 µM in [2]; greater than 100 µM in test [3]; 3.73 µM in test [4]; 51 µM in [5]; 12.8 µM in test [6]. Besides, the IC50 in test [7] was determined as 3.87 µM; in test [8], 9.58 µM.
Regarding `CN(C)c1ccc(/C=N/NC(=O)c2cc3c4ccccc4n(C)c3c(-c3cccc([N+](=O)[O-])c3)n2)cc1`, the IC50 in [1], in test [2], in test [3], in test [4], in [5] and in test [6] was greater than 100 µM each time. For the same molecule, the IC50 in test [7] was greater than 100 µM; in [8], 1.24 µM.
`COc1ccc(-c2nc(C(=O)N/N=C/c3ccc([N+](=O)[O-])cc3)cc3c2[nH]c2ccccc23)cc1`: the IC50 in [1], in test [2], in [3], in [4], in [5] and in test [6] was greater than 100 µM throughout. Moreover, the IC50 in test [7] and in test [8] was greater than 100 µM in each case.
In the case of `O=C(NN=C1CCCC1)c1cc2c([nH]c3ccccc32)c(-c2ccccc2Cl)n1`, the IC50 in test [1] is 11.7 µM; in test [2], 7.37 µM; in test [3], 13.8 µM; in [4], greater than 100 µM; in test [5] it was 11.2 µM; in [6] it was 15 µM. The IC50 amounted to 20.1 µM in test [7] and 11.7 µM in [8].
